The text below walks through data of ChEMBL document CHEMBL2010661, “Optimization of 2,4-diarylanilines as non-nucleoside HIV-1 reverse transcriptase inhibitors” (Bioorg Med Chem Lett, 2012).

The term EC50 denotes the midpoint of the concentration-response curve. What is called solubility is how much of the substance goes into solution per volume. Higher therefore signals a readily soluble substance. As a reminder, the CC50 is the concentration giving 50% cytotoxicity.

Series [1] has as its system Liver microsomes. The series is described as follows: Half life in human liver microsomes at 1 uM. In kind it is ADME, Microsome. The essentials: (§1)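 1 μM compound (diluted from DMSO stock via ACN) at 37 °C in 0.1 M potassium phosphate pH 7.4 with 0.1 mg/mL human liver microsomes and 5 mM MgCl2. NADPH (1.0 mM final) started the reaction.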
Background: Liver microsomes are vesicles of endoplasmic reticulum, rich in cytochrome P450 enzymes.

The test system of series [2] is Liver microsomes. The series is described as follows: Clearance in human liver microsomes at 1 uM. In kind it is ADME, Microsome. A digest of the protocol: as §1
Series [3] deals with Human immunodeficiency virus 1. The series is described as follows: Antiviral activity against Human immunodeficiency virus 1 harboring reverse transcriptase E138K mutant. In kind it is functional, organism-based.
In series [4] the test system is Liver microsomes. The series is described as follows: Half life in rat liver microsomes at 1 uM. In kind it is ADME, Microsome. The essentials:
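Rat liver microsome incubation of 1 μM compound at 37 °C in 0.1 M potassium phosphate pH 7.4 with 5 mM MgCl2. NADPH (1.0 mM final) started the reaction, with ice-cold ACN quench at 0–60 min, in duplicate. […] Means of at least two experiments.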

Series [5] is described as follows: Selectivity index, ratio of CC50 for human TZM-bl cells to EC50 for Human immunodeficiency virus 1 NL4-3. The class given is toxicity, cell-based. To be noted: read-out: Ratio CC50/EC50.
Series [6] in a line: Aqueous solubility of the compound at pH 2 by HPLC/UV analysis. In kind it is physicochemical. The conditions noted are these: buffer.
In series [7] the test system is Human immunodeficiency virus 1. The series is described as follows: Antiviral activity against Human immunodeficiency virus 1 NL4-3 infected in human TZM-bl cells assessed as inhibition of viral replication. The conditions noted are these: Human immunodeficiency virus 1, NL4-3, TZM-bl. The class given is functional, organism-based.
Series [8] is described as follows: Cytotoxicity against human TZM-bl cells. The class given is cell-based.
A short description of series [9]: Aqueous solubility of the compound at pH 7.4 by HPLC/UV analysis. In kind it is physicochemical. The conditions noted are these: buffer.
The subject of series [10] is Human immunodeficiency virus 1. The series is described as follows: Antiviral activity against Human immunodeficiency virus 1 harboring reverse transcriptase K101E mutant. In kind it is functional, organism-based. A digest of the protocol:
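EC50 against the resistant strain (RTMDR1, K101E or E138K), from experiments run at least in triplicate and reported as mean ± SD.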

The test system of series [11] is Human immunodeficiency virus 1. The series is described as follows: Antiviral activity against multi-reverse transcriptase-resistant Human immunodeficiency virus 1. In kind it is functional, organism-based.

Converted amounts (≈) assume the structure as drawn.

`Cc1cc(/C=C/C#N)cc(C)c1Oc1cc(Nc2ccc(C#N)cc2)c(N)cc1[N+](=O)[O-]`: the results for the t1/2 in the series with Liver microsomes [1] and in the series with Liver microsomes [4] were 0.783 h and 2.32 h, respectively. This molecule also displayed a CLH with Liver microsomes [2] of 150 µL/min/mg. For the same molecule, the response in series [3] was half-maximal at 11.3 nM (EC50).

Turning to `COC(=O)c1cc(N)c(Nc2ccc(C#N)cc2)cc1Oc1c(C)cc(/C=C/C#N)cc1C`, the selectivity ratio in series [5] was above 8460. Moreover, the solubility in [6] turned out to be 1.75 µg/mL (≈ 3.99 µM); in [9], 1.3 µg/mL (≈ 2.96 µM). The EC50 in series [7] is 2.74 nM. In series [8], this molecule showed a half-maximal cytotoxic concentration (CC50) above 22800 nM.

As for `Cc1cc(/C=C/C#N)cc(C)c1Oc1cc(Nc2ccc(C#N)cc2)c(N)cc1C(=O)O`, the selectivity ratio in series [5] is 65. The solubility was found to be 4.4 µg/mL (≈ 10.4 µM) in [6] and 117 µg/mL (≈ 276 µM) in [9]. Besides, the concentration giving a half-maximal response (EC50) in [7] is 230 nM. The CC50 in series [8] came to 14900 nM.

As for `Cc1cc(/C=C/C#N)cc(C)c1Oc1cc(Nc2ccc(C#N)cc2)c(N)cc1C(N)=O`, the figures for the t1/2 in the series on Liver microsomes [1] and in the series with Liver microsomes [4] were 0.583 h and 2.03 h, respectively. Moreover, the selectivity ratio in series [5] is above 27100. Moreover, the CLH in the series with Liver microsomes [2] turned out to be 200 µL/min/mg. Also, the EC50 in [3] worked out at 9 nM; in series [7] it was 0.87 nM; in series [10], 8.8 nM; in series [11], 0.31 nM. Also, the solubility was 2.1 µg/mL (≈ 4.96 µM) in series [6] and 0.63 µg/mL (≈ 1.49 µM) in series [9]. The same molecule showed a CC50 in series [8] above 23600 nM.

With `CNC(=O)c1cc(N)c(Nc2ccc(C#N)cc2)cc1Oc1c(C)cc(/C=C/C#N)cc1C`, the selectivity ratio in series [5] was above 1610. The solubility is 8.63 µg/mL (≈ 19.7 µM) in [6] and 1.32 µg/mL (≈ 3.02 µM) in series [9]. The EC50 in series [7] is 5.72 nM. In series [8], this molecule came in with a CC50 above 9200 nM.

Consider `Cc1cc(/C=C/C#N)cc(C)c1Oc1cc(Nc2ccc(C#N)cc2)c(N)cc1CO`, for which the t1/2 in the series with Liver microsomes [1] was 0.5 h; in the series with Liver microsomes [4], 1.4 h. In addition, the selectivity ratio in [5] was 30800. The molecule further returned a CLH with Liver microsomes [2] of 230 µL/min/mg. The concentration for a half-maximal effect (EC50) stood at 3.9 nM in series [3], 0.53 nM in series [7], 3.4 nM in [10] and 0.36 nM in [11]. Further, the solubility in series [6] came out at 21 µg/mL (≈ 51.2 µM); in series [9], 3.23 µg/mL (≈ 7.87 µM). The molecule also showed a CC50 in series [8] of 16300 nM.

For the molecule `Cc1cc(/C=C/C#N)cc(C)c1Nc1ccnc(Nc2ccc(C#N)cc2)n1` [RILPIVIRINE], the t1/2 in the series on Liver microsomes [1] was found to be 0.567 h; in the series on Liver microsomes [4], 2 h. In addition, the CLH in the series on Liver microsomes [2] is 200 µL/min/mg. The same molecule showed a CC50 in series [8] of 19400 nM.
